Experimental data taken from ChEMBL document CHEMBL1153359, “Synthesis and biological evaluation of N4-(hetero)arylsulfonylquinoxalinones as HIV-1 reverse transcriptase inhibitors” (Bioorg Med Chem, 2009).

Tested on: Human immunodeficiency virus 1
Assay: Inhibition of HIV1 replication in human 293T cells preincubated 15 mins prior to infection measured after 48 hrs postinfection by luciferase reporter gene assay
Format: functional, organism-based
Conditions: Human immunodeficiency virus 1, HEK-293T
In short: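 Pseudotyped virus was made by co-transfecting 293 cells with the env-deficient HIV-1 luciferase vector pNL4-3.luc.R-E- and a VSV-G plasmid (modified calcium phosphate method). 293ET target cells were seeded at 6 × 10⁴ per well the day before infection. Compound was added 15 min before the VSVG/HIV-1 virus, with a solvent-only control. Cells were lysed 48 h post-infection.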

SMILES	IC50
COC(=O)c1sccc1S(=O)(=O)N1CC(=O)Nc2ccc(Cl)cc21	830 nM
CCC1C(=O)Nc2ccc(Cl)cc2N1S(=O)(=O)c1ccsc1C(=O)OC (stereo unspecified)	6300 nM
COC(=O)c1sccc1S(=O)(=O)N1CC(=O)Nc2ccc(F)cc21	2020 nM
CC1C(=O)Nc2ccc(F)cc2N1S(=O)(=O)c1cccc2cccnc12 (stereo unspecified)	7000 nM
O=C1Nc2ccc(Cl)cc2[C@@](C#CC2CC2)(C(F)(F)F)O1 [EFAVIRENZ]	1.3 nM
Cc1cn([C@H]2C[C@H](N=[N+]=[N-])[C@@H](CO)O2)c(=O)[nH]c1=O [ZIDOVUDINE]	48 nM
CC1C(=O)Nc2ccc(F)cc2N1S(=O)(=O)c1cc(Cl)sc1Cl (stereo unspecified)	> 100000 nM
CC1C(=O)Nc2ccc(Cl)cc2N1S(=O)(=O)c1cccc2cccnc12 (stereo unspecified)	650 nM
CC1C(=O)Nc2ccc(F)cc2N1S(=O)(=O)c1cccc(C#N)c1 (stereo unspecified)	55000 nM
CCC1C(=O)Nc2ccc(F)cc2N1S(=O)(=O)c1ccsc1C(=O)OC (stereo unspecified)	5000 nM
O=C1CN(S(=O)(=O)c2cccc3cccnc23)c2cc(F)ccc2N1	980 nM
COC(=O)CC1C(=O)Nc2ccc(F)cc2N1S(=O)(=O)c1ccsc1C(=O)OC (stereo unspecified)	> 100000 nM
O=C1CN(S(=O)(=O)c2cccc3cccnc23)c2ccc(C(F)(F)F)cc2N1	> 100000 nM
CC1C(=O)Nc2ccc(F)cc2N1S(=O)(=O)c1ccc([N+](=O)[O-])cc1 (stereo unspecified)	> 100000 nM
COC(=O)c1sccc1S(=O)(=O)N1c2cc(F)ccc2NC(=O)C1C (stereo unspecified)	200 nM
O=C1CN(S(=O)(=O)c2cccc3cccnc23)c2cc(Cl)ccc2N1	330 nM
COC(=O)c1sccc1S(=O)(=O)N1c2cc(F)ccc2NC(=O)C1CCSC (stereo unspecified)	> 100000 nM
COC(=O)c1sccc1S(=O)(=O)N1c2cc(Cl)ccc2NC(=O)C1C (stereo unspecified)	200 nM
CCC1C(=O)Nc2ccc(Cl)cc2N1S(=O)(=O)c1cccc2cccnc12 (stereo unspecified)	> 100000 nM
N#Cc1cccc(S(=O)(=O)N2CC(=O)Nc3ccc(F)cc32)c1	> 100000 nM
COC(=O)c1sccc1S(=O)(=O)N1CC(=O)Nc2cc(C(F)(F)F)ccc21	> 100000 nM
